# Experimental data taken from the RNAGym collection of RNA variant scans (doi:10.1038/nmeth.2970).
# B1: GFP aptamer (parent)
# chain: GCUUCUGGACUGCGAUGGGAGCACGAAACGUCGUGGCGCAAUUGGGUGGGGAAAGUCCUUAAAAGAGGGCCACCACAGAAGC
# B2: NELF-E aptamer (parent)
# chain: CCCAACGACUGCCGAGCGAGAUUACGCUUGAGCGCCCCACUGAGGAUGCCCACGGGCGAUUGGGGCACGG
# Variants of: B1
# Assay: HiTS-RAP
# Conditions: with EGFP
# Procedure, shortened: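 Aptamer DNA templates carrying a T7 promoter and ter site were sequenced on an Illumina GAIIx flowcell, then transcribed in situ by T7 RNA polymerase and halted by GST-Tus (30 minutes, 37°C). Clusters were imaged after 30-minute room-temperature equilibration with EGFP-mOrange at 0.04 nM to 625 nM in fivefold steps. Intensities were decay-corrected, normalised to sequencing intensity and averaged per sequence. Kd came from weighted Hill fits per lane, geometrically averaged over three lanes, with non-rising sequences set to 125 nM.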
row,Variant,Kd [nM]
1,U4G,4.6
2,A41G U43C,12.7
3,U42C C74U,1.05
4,C24U A27G,7.09
5,G50A,68
6,A15C,66.2
7,U56G,3.15
8,C10U G14A,6.22
9,U31C A41G,3.04
10,C22U G68A,18
11,U31C G68A,28.1
12,C22U U43C,2.31
13,G51A,8.55
14,U3G,5.4
15,A20G A79G,37.9
16,U11C A40G,4.63
17,G49C,57.7
18,G7C,88.1
19,A27G A40G,2.81
20,A26G A77G,3.88
21,C32U A79G,5.26
22,C58G,29.1
23,G38U,14.5
24,G38A,28
25,C13U A40G,3

row,Variant,Kd [nM]
1,A28G U31C,5.74
2,A20G C58U,11.5
3,A75G A79G,6.58
4,C22U A28G,10.1
5,C24A,10.6
6,A64C,≥ 125
7,A15G A28G,3.9
8,A72G C73U,8.64
9,G36C,≥ 125
10,G45A,28.2
11,G45U,22.7
12,G18C,≥ 125
13,G18U,≥ 125
14,A26G C32U,5.01
15,U31C G44A,1.82
16,G25A A27G,5.68
17,C76G,28.8
18,U43G,19.5
19,U43A,5.22
20,U42C,6.72
21,A20G U60A,7.33
22,G78U,6.2
23,G78A,13.2
24,A20G A28G,15.5
25,G33A A79G,11.9

row,Variant,Kd [nM]
1,G25A U31C,3.75
2,A26G,4.22
3,A26C,4.53
4,G25A A26G,6.06
5,G25A C32U,13.6
6,C10G A20G,4.36
7,A20G G33A,49
8,G19U,≥ 125
9,G19C,≥ 125
10,G19A,48.3
11,C29U U31C,2.86
12,G30A,4.37
13,G30C,4.2
14,U11C,24.2
15,U11G,3.81
16,G8A,26.7
17,A28G C58U,1.28
18,A23G A26G,35.8
19,C71U,14.5
20,C71A,≥ 125
21,A53G,33.3
22,A53U,118
23,A23G A27G,5.79
24,C37A,5.05
25,C57A,≥ 125

row,Variant,Kd [nM]
1,C57G,≥ 125
2,C24U A28G,2.43
3,C24U C58U,2.39
4,A62C,4
5,A62U,3.36
6,A23U,11.2
7,U34C A41G,2.74
8,A79C,18.6
9,A27G C73U,10.5
10,A20G U31C,35.3
11,G12U,18.9
12,G12A,22.4
13,A27G U31C,4.55
14,A27G C37U,3.28
15,A61C,5.03
16,A61G,3.47
17,G65A,12.4
18,U31G,3.99
19,U31C A79G,3.52
20,A40U,21.7
21,A15G G25A,2.42
22,A27G,4.28
23,A27U,3.98
24,C10U U47C,1.58
25,A26G A41G,2.97

row,Variant,Kd [nM]
1,A28G U47A,3.89
2,C24U A41G,11.7
3,G25A C58U,2.17
4,G14A,7.34
5,G14C,25.1
6,G33A,11.6
7,G33U,35.1
8,G44U,93.2
9,G69A,≥ 125
10,G69U,3.44
11,C37U C73U,24
12,G25A G33A,11.9
13,A26G U31C,3.77
14,C39U,10.3
15,C10A,3.61
16,A20G,8.28
17,U34A,30.6
18,U34G,6.01
19,C10U G33A,29.6
20,C29A,3.32
21,C29U,4.49
22,A9U,6.86
23,U60C,16.6
24,U60G,5.38
25,U6A,8.81

row,Variant,Kd [nM]
1,G25A,5
2,G25U,3.87
3,G14A A28G,4.8
4,G81C,14.1
5,C13U C58U,0.942
6,A27G U43C,4.45
7,G33A C73U,8.48
8,A20G A62G,13.1
9,C13U C70U,2.02
10,A66G C74U,12.3
11,U59G,6.85
12,C32U C70U,11.5
13,C13A,14.6
14,C13G,6.37
15,U43C A77G,5.23
16,C22U A41G,21.2
17,U11C U31C,14.2
18,A20G A26G,7.96
19,U47A,8.14
20,C74G,14.5
21,A40G C73U,4.47
22,A27G C71U,17.8
23,A28G C37U,7.93
24,U16C A28G,4.74
25,G30A C74U,5.86

row,Variant,Kd [nM]
1,A27G G68A,17.3
2,A72G C74U,7.35
3,C73G,7.26
4,A41G C74U,5.07
5,A80C,12.1
6,A80G,3.57
7,A80U,6.99
8,A52U,≥ 125
9,A52G,12.3
10,A41G U47C,2.42
11,A28G U42C,6.79
12,C70G,43.1
13,C70U,7.23
14,G25A A77G,3.54
15,A41G,5.96
16,A41U,4.87
17,A41C,10.1
18,A28G A77G,2.55
19,U11C C73U,44.7
20,A75U,26.3
21,A75G,9.8
22,A26G C73U,5.43
23,U59C A77G,0.842
24,U42C U47C,19.6
25,U31C A75G,14

# Variants of: B2
# Assay: HiTS-RAP
# Conditions: with NELF-E (Drosophila)
# Procedure, shortened: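 Aptamer DNA templates bearing a T7 promoter and a ter site were sequenced on an Illumina GAIIx flowcell. T7 RNA polymerase then transcribed them in situ, and GST-Tus halted transcription over 30 minutes at 37°C. After a 30-minute room-temperature equilibration with NELF-E-mOrange at 0.064 to 1000 nM in HEPES binding buffer, clusters were imaged, using only the first binding curve. Intensities normalised to sequencing intensity were averaged per sequence and fitted with weighted Hill fits to give Kd, retaining only fits whose variance stayed under 1,000,000.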
row,Variant,Kd [nM]
1,U10G A52U,14.9
2,U10G C49G,7.15
3,A4U G64A,10.1
4,C6G C53G,7.67
5,A4G U10A,5.89
6,G11A A19G,6.92
7,A4G C9U,5.95
8,U22G C37G,7.01
9,C9A U22G,3.88
10,A4G G11U,6.46
11,U10G U41A,82.6
12,A5G U22C,5.45
13,A8G A15U,5.54
14,G16U G34A,9.22
15,C12G G18A,7.26
16,G11A U41A,77
17,A21U A24G,5
18,U23G C38U,9.73
19,A4G U23C,4.96
20,A8U C25U,6.08
21,U23G U29G,5.13
22,C6G G26A,4.39
23,U29G G65U,6.57

row,Variant,Kd [nM]
1,U23G C49G,7.29
2,G14A G55U,8.79
3,A24G C40G,6.34
4,U23G U41G,5.48
5,U23G G26A,6.05
6,G7U G55A,7.6
7,A4G G32A,5.33
8,C12G,5.44
9,C12U,4.54
10,G14A G54A,12.4
11,A8G C13A,6.62
12,A24G U29A,4.42
13,U22C A24G,6.97
14,U10C G14U,4.95
15,G7U G63A,19.9
16,G7U G34A,7.85
17,G7U C27U,5.11
18,G11U C50U,17.7
19,A4G A39U,25.9
20,G7U G26U,6.93
21,U29A A31U,4.6
22,G11U A19G,6.05
23,A8G U47A,10.9

row,Variant,Kd [nM]
1,G62C,48.2
2,A21C,5.33
3,A21U,5.14
4,A8G G58U,20.1
5,C9G U28A,5.64
6,G7U G42U,17.4
7,A4G A19U,6.08
8,U23G G55A,7.34
9,U29G A39G,7.69
10,U10A C53U,5.03
11,C6G A59G,54.9
12,U10G G62U,6.99
13,A24U,5.93
14,A5G C40U,60.2
15,C9G A52C,7.38
16,U22G G54U,7.13
17,A5U G14A,6.18
18,A4U,5.39
19,G18U A19G,6.31
20,G34A A52U,20.7
21,C13G A19G,5.43
22,U10A A15G,3.62
23,A5U U41A,80.9

row,Variant,Kd [nM]
1,U10G G64A,7.4
2,A21G U41G,6.21
3,A24G U61G,9.98
4,A4C C12G,7.65
5,G30A,4.41
6,C6G U41G,5.12
7,U22G A31U,5.65
8,U10G C66U,4.66
9,C33U A39U,26.9
10,C6G C51U,7.16
11,A4U C66U,5.14
12,A8G U22C,5.08
13,C9G C12A,4.67
14,G11U C25G,4.89
15,U10C A19G,4.87
16,U29G C49U,22.4
17,U29G G30C,5.14
18,A4G C12A,5.36
19,A8G C17G,5.53
20,C40A,71.3
21,U61A A67U,49.7
22,A5C A8C,8.75
23,C9G G55A,10.3

row,Variant,Kd [nM]
1,A4U A19U,5.66
2,G7U G54U,5.44
3,G11U C13A,6.58
4,C13G G30U,6.03
5,C17G G30A,3.42
6,A5G C37U,10.4
7,A15U U29A,5.96
8,U22G U60C,10.8
9,U10G C35A,7.32
10,A5C G14U,6.73
11,G14A C51U,7.06
12,A67U,6.41
13,U47A G54A,15.1
14,G11U A21U,5.9
15,U10G G65C,17
16,C33G G34U,5.51
17,C37G,5.85
18,A4U C13U,5.19
19,C13G G20U,6.39
20,C17U G64A,11.1
21,A4G G48A,11
22,U23G A39U,24.8
23,C57U,5.5

row,Variant,Kd [nM]
1,A5G A15G,6.77
2,A8G G64A,7.44
3,G7U C13A,6.82
4,G7U C13U,5.75
5,A5G C17U,6.29
6,G7U G18A,5.43
7,A24G U41A,92.9
8,G11U G20A,5.7
9,A5G G7U,6.59
10,A4G C66U,5.13
11,U29G G42A,24.6
12,G14U G63U,12.8
13,U10G G26U,5.07
14,G7U U41C,91.2
15,G20U G64A,9.36
16,C13G,4.88
17,C27G U29G,5.43
18,A5U A15U,6.62
19,A8G A31G,7.13
20,A4U U41A,86.3
21,G14A C57U,6.72
22,U10G G32C,4.38
23,A5U U47G,7.11

row,Variant,Kd [nM]
1,C13G C25G,5.76
2,A4G G14U,6.38
3,C6G G56A,8.34
4,U10G G56C,27.1
5,A5G C38U,9.85
6,G11U G42A,55.9
7,C9G U60C,11.4
8,C6G C33G,5.77
9,U29G G44U,8.78
10,A8U C50U,10.4
11,A4U C57U,5.44
12,G63U,10.3
13,A21U U22G,5.31
14,C6U C12G,5.7
15,C1G,4.93
16,U29G G48U,6.22
17,U28A U29G,4.82
18,C9U U22G,5.55
19,C13G C51U,6.36
20,A5G A31U,5.74
21,G18A G20U,8.6
